# Measurements taken from ChEMBL document CHEMBL1125592, “Calcium channel blocking and positive inotropic activities of ethyl 5-cyano-1,4-dihydro-6-methyl-2-[(phenylsulfonyl)methyl]-4-aryl-3- pyridine-carboxylate and analogues. Synthesis and structure-activity relationships” (J Med Chem, 1991).
# Key:
# Oryctolagus cuniculus [1] = species on record: Oryctolagus cuniculus; test: Vasorelaxant effect at a concentration of 10e-5 M on rabbit aortic rings previously contracted with 1.0 uM Norepinephrine.; assay type: functional, Aorta; parameters: unit not given here
# Procedure, shortened: (§1)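 Rabbit aortic rings precontracted with 50 mM KCl or 1.0 μM norepinephrine, then exposed to increasing concentrations of test agent. Relaxation recorded at each concentration.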
# Oryctolagus cuniculus [2] = species on record: Oryctolagus cuniculus; test: Vasoconstrictor effect at a concentration of 10e-8 M in presence of nondepolarized isolated rings from rabbits.; assay type: functional
# Oryctolagus cuniculus [3] = species on record: Oryctolagus cuniculus; test: Vasoconstrictor effect at a concentration of 10e-9 M in presence of nondepolarized isolated rings from rabbits.; assay type: functional
# Rattus norvegicus [4] = species on record: Rattus norvegicus; test: Cardiovascular activity in isolated rat heart, concentration producing 25% increase in LV + dP/dtmax.; assay type: functional
# Procedure, shortened: (§2)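 Isolated Langendorff-perfused rat heart. Coronary flow (CF), LV +dP/dtmax and heart rate recorded during exposure to test agent. Value is the concentration giving a 25% rise in CF or in LV +dP/dtmax, mean ± SE. At least two hearts per compound.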
# Oryctolagus cuniculus [5] = species on record: Oryctolagus cuniculus; test: Vasoconstrictor effect at a concentration of 10e-8 M in presence of partially depolarized isolated rings from rabbits.; assay type: functional
# Oryctolagus cuniculus [6] = species on record: Oryctolagus cuniculus; test: Vasorelaxant effect at a concentration of 10e-4 M on rabbit aortic rings previously contracted with 1.0 uM Norepinephrine.; assay type: functional, Aorta; parameters: unit not given here; procedure, shortened: as §1
# Rattus norvegicus [7] = species on record: Rattus norvegicus; test: Cardiovascular activity in isolated rat heart, concentration producing 25% increase in CF (cardiac flow).; assay type: functional; procedure, shortened: as §2
# Oryctolagus cuniculus [8] = species on record: Oryctolagus cuniculus; test: Vasoconstrictor effect at a concentration of 10e-4 M in presence of nondepolarized isolated rings from rabbits.; assay type: functional
# Oryctolagus cuniculus [9] = species on record: Oryctolagus cuniculus; test: Vasorelaxant effect at a concentration of 10e-6 M on rabbit aortic rings previously contracted with 1.0 uM Norepinephrine.; assay type: functional, Aorta; parameters: unit not given here; procedure, shortened: as §1
# Oryctolagus cuniculus [10] = species on record: Oryctolagus cuniculus; test: Vasoconstrictor effect at a concentration of 10e-7 M in presence of nondepolarized isolated rings from rabbits.; assay type: functional
# Oryctolagus cuniculus [11] = species on record: Oryctolagus cuniculus; test: Vasorelaxant effect at a concentration of 10e-9 M on rabbit aortic rings previously contracted with 50 mM KCl.; assay type: functional, Aorta; procedure, shortened: as §1
# Rattus norvegicus [12] = species on record: Rattus norvegicus; test: Compound was tested for its effect on coronary vasodilator in isolated rat hearts.; assay type: functional
# Procedure, shortened: (§3)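 Coronary vasodilation and ventricular contractility measured in isolated Langendorff-perfused rat hearts. EC25 (concentration raising the parameter by 25%) given as mean ± SEM of four to six hearts.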
# Oryctolagus cuniculus [13] = species on record: Oryctolagus cuniculus; test: Vasorelaxant effect at a concentration of 10e-7 M on rabbit aortic rings previously contracted with 50 mM KCl.; assay type: functional, Aorta; parameters: unit not given here; procedure, shortened: as §1
# Oryctolagus cuniculus [14] = species on record: Oryctolagus cuniculus; test: Vasoconstrictor effect at a concentration of 10e-5 M in presence of nondepolarized isolated rings from rabbits.; assay type: functional
# Rattus norvegicus [15] = species on record: Rattus norvegicus; test: Compound was tested for its effect on ventricular contractility in isolated rat hearts.; assay type: functional, Cardiac ventricle; procedure, shortened: as §3
# [16] = molecular target: Voltage-gated L-type calcium channel (Rattus norvegicus, UniProt P22002+Q02485+P27732); test: Affinity to bind dihydropyridine receptor (DHP receptor) by inhibiting the radioligand [3H]nitrendipine; assay type: protein assay
# Procedure, shortened: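 [3H]nitrendipine displacement, rat brain cortical membranes. Each compound first screened at 1000 nM; if inhibition exceeded 40%, a four- to seven-point curve with unlabeled compound was run. IC50 generally mean of two experiments, each in triplicate. ">1000 nM" means under 40% inhibition of control binding at 1000 nM.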
# Oryctolagus cuniculus [17] = species on record: Oryctolagus cuniculus; test: Vasorelaxant effect at a concentration of 10e-6 M on rabbit aortic rings previously contracted with 50 mM KCl.; assay type: functional, Aorta; parameters: unit not given here; procedure, shortened: as §1
# Oryctolagus cuniculus [18] = species on record: Oryctolagus cuniculus; test: Vasoconstrictor effect at a concentration of 10e-5 M in presence of partially depolarized isolated rings from rabbits.; assay type: functional
# Oryctolagus cuniculus [19] = species on record: Oryctolagus cuniculus; test: Vasorelaxant effect at a concentration of 10e-7 M on rabbit aortic rings previously contracted with 1.0 uM Norepinephrine.; assay type: functional, Aorta; parameters: unit not given here; procedure, shortened: as §1
# Oryctolagus cuniculus [20] = species on record: Oryctolagus cuniculus; test: Vasoconstrictor effect at a concentration of 10e-7 M in presence of partially depolarized isolated rings from rabbits.; assay type: functional
# Oryctolagus cuniculus [21] = species on record: Oryctolagus cuniculus; test: Vasorelaxant effect at a concentration of 10e-5 M on rabbit aortic rings previously contracted with 50 mM KCl.; assay type: functional, Aorta; parameters: unit not given here; procedure, shortened: as §1
# Oryctolagus cuniculus [22] = species on record: Oryctolagus cuniculus; test: Vasorelaxant effect at a concentration of 10e-8 M on rabbit aortic rings previously contracted with 50 mM KCl.; assay type: functional, Aorta; procedure, shortened: as §1
# Oryctolagus cuniculus [23] = species on record: Oryctolagus cuniculus; test: Vasoconstrictor effect at a concentration of 10e-4 M in presence of partially depolarized isolated rings from rabbits.; assay type: functional
# Oryctolagus cuniculus [24] = species on record: Oryctolagus cuniculus; test: Vasoconstrictor effect at a concentration of 10e-9 M in presence of partially depolarized isolated rings from rabbits.; assay type: functional
# Oryctolagus cuniculus [25] = species on record: Oryctolagus cuniculus; test: Vasorelaxant effect at a concentration of 10e-4 M on rabbit aortic rings previously contracted with 50 mM KCl.; assay type: functional, Aorta; parameters: unit not given here; procedure, shortened: as §1
# Oryctolagus cuniculus [26] = species on record: Oryctolagus cuniculus; test: Vasoconstrictor effect at a concentration of 10e-6 M in presence of partially depolarized isolated rings from rabbits.; assay type: functional
# Oryctolagus cuniculus [27] = species on record: Oryctolagus cuniculus; test: Vasorelaxant effect at a concentration of 10e-8 M on rabbit aortic rings previously contracted with 1.0 uM Norepinephrine.; assay type: functional, Aorta; procedure, shortened: as §1
# Oryctolagus cuniculus [28] = species on record: Oryctolagus cuniculus; test: Vasorelaxant effect at a concentration of 10e-9 M on rabbit aortic rings previously contracted with 1.0 uM Norepinephrine.; assay type: functional, Aorta; procedure, shortened: as §1
# Oryctolagus cuniculus [29] = species on record: Oryctolagus cuniculus; test: Vasoconstrictor effect at a concentration of 10e-9 M using partially depolarized isolated rings from rabbit.; assay type: functional
# Oryctolagus cuniculus [30] = species on record: Oryctolagus cuniculus; test: Vasoconstrictor effect at a concentration of 3 x 10e-8 M using nondepolarized isolated rings from rabbit.; assay type: functional
# Oryctolagus cuniculus [31] = species on record: Oryctolagus cuniculus; test: Vasoconstrictor effect at a concentration of 3 x 10e-9 M using partially depolarized isolated rings from rabbit.; assay type: functional
# Oryctolagus cuniculus [32] = species on record: Oryctolagus cuniculus; test: Vasoconstrictor effect at a concentration of 10e-7 M using partially depolarized isolated rings from rabbit.; assay type: functional
# Oryctolagus cuniculus [33] = species on record: Oryctolagus cuniculus; test: Vasoconstrictor effect at a concentration of 10e-9 M using nondepolarized isolated rings from rabbit.; assay type: functional
# Oryctolagus cuniculus [34] = species on record: Oryctolagus cuniculus; test: Vasoconstrictor effect at a concentration of 10e-6 M using nondepolarized isolated rings from rabbit.; assay type: functional
# Oryctolagus cuniculus [35] = species on record: Oryctolagus cuniculus; test: Vasoconstrictor effect at a concentration of 10e-5 M using partially depolarized isolated rings from rabbit.; assay type: functional
# Oryctolagus cuniculus [36] = species on record: Oryctolagus cuniculus; test: Vasoconstrictor effect at a concentration of 3 x 10e-9 M using nondepolarized isolated rings from rabbit.; assay type: functional
# Oryctolagus cuniculus [37] = species on record: Oryctolagus cuniculus; test: Vasoconstrictor effect at a concentration of 3 x 10e-8 M using partially depolarized isolated rings from rabbit.; assay type: functional
# Oryctolagus cuniculus [38] = species on record: Oryctolagus cuniculus; test: Vasoconstrictor effect at a concentration of 10e-5 M using nondepolarized isolated rings from rabbit.; assay type: functional
# Oryctolagus cuniculus [39] = species on record: Oryctolagus cuniculus; test: Vasoconstrictor effect at a concentration of 10e-7 M using nondepolarized isolated rings from rabbit.; assay type: functional
# Oryctolagus cuniculus [40] = species on record: Oryctolagus cuniculus; test: Vasoconstrictor effect at a concentration of 10e-8 M using nondepolarized isolated rings from rabbit.; assay type: functional
# Oryctolagus cuniculus [41] = species on record: Oryctolagus cuniculus; test: Vasoconstrictor effect at a concentration of 10e-8 M using partially depolarized isolated rings from rabbit.; assay type: functional
# Oryctolagus cuniculus [42] = species on record: Oryctolagus cuniculus; test: Vasoconstrictor effect at a concentration of 10e-6 M using partially depolarized isolated rings from rabbit.; assay type: functional
smiles,measurement,setting,value
CCOC(=O)C1=C(CS(=O)(=O)c2ccncc2)NC(C)=C(C#N)C1c1ccccc1C(F)(F)F (stereo in doubt; 54),Vasorelaxant effect,Oryctolagus cuniculus [1],0.7
same,Vasoconstriction effect,Oryctolagus cuniculus [2],0
same,Vasoconstriction effect,Oryctolagus cuniculus [3],0
same,EC25,Rattus norvegicus [4],470 nM
same,Vasoconstriction effect,Oryctolagus cuniculus [5],4.5
same,Vasorelaxant effect,Oryctolagus cuniculus [6],4.2
same,EC25,Rattus norvegicus [7],290 nM
same,Vasoconstriction effect,Oryctolagus cuniculus [8],0
same,Vasorelaxant effect,Oryctolagus cuniculus [9],-2.3
same,Vasoconstriction effect,Oryctolagus cuniculus [10],0
same,Vasorelaxant effect,Oryctolagus cuniculus [11],-4.8
same,EC25,Rattus norvegicus [12],284 nM
same,Vasorelaxant effect,Oryctolagus cuniculus [13],-9.1
same,Vasoconstriction effect,Oryctolagus cuniculus [14],0
same,EC25,Rattus norvegicus [15],535 nM
same,IC50,[16],271 nM
same,Vasorelaxant effect,Oryctolagus cuniculus [17],6.2
same,Vasoconstriction effect,Oryctolagus cuniculus [18],0
same,Vasorelaxant effect,Oryctolagus cuniculus [19],-1.8
same,Vasoconstriction effect,Oryctolagus cuniculus [20],5
same,Vasorelaxant effect,Oryctolagus cuniculus [21],53.8
same,Vasorelaxant effect,Oryctolagus cuniculus [22],-8.6
same,Vasoconstriction effect,Oryctolagus cuniculus [23],0
same,Vasoconstriction effect,Oryctolagus cuniculus [24],3.3
same,Vasorelaxant effect,Oryctolagus cuniculus [25],88.9
same,Vasoconstriction effect,Oryctolagus cuniculus [26],2.4
same,Vasorelaxant effect,Oryctolagus cuniculus [27],-1.4
same,Vasorelaxant effect,Oryctolagus cuniculus [28],-0.9
NC[C@H](O)c1ccc(O)c(O)c1 [NOREPINEPHRINE],Vasoconstriction effect,Oryctolagus cuniculus [29],7.8
same,Vasoconstriction effect,Oryctolagus cuniculus [30],49.1
same,Vasoconstriction effect,Oryctolagus cuniculus [31],18.2
same,Vasoconstriction effect,Oryctolagus cuniculus [32],84.4
same,Vasoconstriction effect,Oryctolagus cuniculus [33],0
same,Vasoconstriction effect,Oryctolagus cuniculus [34],112.6
same,Vasoconstriction effect,Oryctolagus cuniculus [35],137.2
same,Vasoconstriction effect,Oryctolagus cuniculus [36],0
same,Vasoconstriction effect,Oryctolagus cuniculus [37],63.4
same,Vasoconstriction effect,Oryctolagus cuniculus [38],151.3
same,Vasoconstriction effect,Oryctolagus cuniculus [39],80.2
same,Vasoconstriction effect,Oryctolagus cuniculus [40],22.2
same,Vasoconstriction effect,Oryctolagus cuniculus [41],46.2
same,Vasoconstriction effect,Oryctolagus cuniculus [42],106.3
